In ChEMBL document CHEMBL4613263, “Optimization of Tetrahydroindazoles as Inhibitors of Human Dihydroorotate Dehydrogenase and Evaluation of Their Activity and In Vitro Metabolic Stability” (J Med Chem, 2020):
Active and inactive are the calls of the source.

Experiments:
[1] = target: T1, Dihydroorotate dehydrogenase (quinone), mitochondrial (Homo sapiens, UniProt Q02127); test: Inhibition of […] in human ARN8 cells assessed as increase in Bax protein expression at 20 nM incubated for 24 hrs by Western blot analysis; type: cell-based
T1 sequence (Q02127 whole entry): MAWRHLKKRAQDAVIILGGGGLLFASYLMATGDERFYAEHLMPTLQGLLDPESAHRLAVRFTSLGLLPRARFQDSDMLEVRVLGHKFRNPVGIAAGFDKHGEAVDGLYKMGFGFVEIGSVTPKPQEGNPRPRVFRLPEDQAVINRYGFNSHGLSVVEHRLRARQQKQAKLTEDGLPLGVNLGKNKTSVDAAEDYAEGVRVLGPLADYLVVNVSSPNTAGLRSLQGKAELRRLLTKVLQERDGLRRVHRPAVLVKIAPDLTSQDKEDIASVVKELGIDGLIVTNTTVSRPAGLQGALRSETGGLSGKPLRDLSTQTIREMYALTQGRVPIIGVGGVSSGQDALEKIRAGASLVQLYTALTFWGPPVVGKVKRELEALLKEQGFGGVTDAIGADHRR

[2] = target: T1, Dihydroorotate dehydrogenase (quinone), mitochondrial; test: Inhibition of DHODH in human ARN8 cells assessed as DNA damage by measuring Chk2 phosphorylation at Thr68 at 20 nM incubated for 24 hrs by Western blot analysis; type: cell-based
Summary of the method: (§1)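 ARN8 cells treated 24 h before lysis in LDS buffer and protein normalization. Western blot blocked in 5% BSA/TBS-T, primary antibody overnight at 4 °C, HRP secondary and ECL detection. Loading taken from stain-free total protein.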

[3] = Kinetic aqueous solubility of compound in Prima HT solution at pH 7.4 incubated for 4 hrs by UV-spectrophotometry; type: physicochemical; details: read-out: Kinetic_solubility
Summary of the method: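 20 mM DMSO stocks diluted 100× into Prima HT buffer at pH 7.4 and shaken 4 h at rt. Samples filtered through 0.22 µm, mixed 1:1 with isopropanol and scanned by UV from 190–400 nm against stock reference standards.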

[4] = target: T1, Dihydroorotate dehydrogenase (quinone), mitochondrial; test: Inhibition of DHOH in human ARN8 cells assessed as increase in caspase 3/7 activity at 20 nM incubated for 48 hrs by live cell imaging analysis; type: cell-based
Summary of the method: (§2)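 ARN8 cells seeded at 4×10^3 per well and left 24 h, then given 20 nM compound in medium containing 2 µM caspase-3/7 substrate and 0.3 µM YOYO-3 (0.2% DMSO). Where indicated, 100 µM uridine or 20 µM Z-VAD-FMK was added. Cells imaged every 2 h for 48.5 h in an IncuCyte. Positive-cell counts per mm² normalized to confluence %; mean ± SD of three technical replicates.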

[5] = target: T1, Dihydroorotate dehydrogenase (quinone), mitochondrial; test: Inhibition of DHODH in human ARN8 cells assessed as induction of DNA damage by measuring increase in p53 phosphorylation at Ser15 at 20 nM incubated for 24 hrs by Western blot analysis; type: cell-based
Summary of the method: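 ARN8 cells seeded at 15×10^4 per well and left 24 h. Treated 24 h at 20 nM, or with etoposide at 20 µM for 1 h, with 100 µM uridine where indicated. Lysates made in LDS buffer and protein-normalized, then run on 4–15% gels and transferred to PVDF. Phospho-proteins blocked in BSA, others in milk; primary antibodies overnight at 4 °C, ECL detection. Loading judged by stain-free total protein.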

[6] = target: T1, Dihydroorotate dehydrogenase (quinone), mitochondrial; test: Inhibition of DHODH in human ARN8 cells assessed as increase in p53 level at 20 nM incubated for 24 hrs in presence of pan-caspase inhibitor, Z-VAD-FMK by Western blot analysis; type: cell-based
Summary of the method: (§3)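 ARN8 cells treated 24 h at 20 nM, with 20 µM Z-VAD-FMK or vehicle added 4.5 h before harvest. Etoposide arm was 20 µM for 1 h alongside Z-VAD-FMK. Lysates normalized for protein and analysed by western blot for p53, p-Ser15 p53, γ-H2AX, H2AX and cleaved PARP (85 kDa) against stain-free total-protein loading.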

[7] = target: T1, Dihydroorotate dehydrogenase (quinone), mitochondrial; test: Inhibition of DHODH in human ARN8 cells assessed as activation of p53-dependent transcription at 0.05 to 10 uM incubated for 16 hrs in presence of 100 uM […], uridine by CPRG assay; type: cell-based
Summary of the method: (§4)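 ARN8 cells carrying the RGCΔFos-LacZ p53 reporter seeded at 2×10^4 per well and left 24 h, then treated 16 h (0.1% DMSO final, ±100 µM uridine). Cells washed, lysed and frozen at −20 °C for at least 2 h. β-galactosidase measured with CPRG substrate at pH 7.5, read at 590 nm after 24 h. Result is fold change vs DMSO; mean ± SD of three technical replicates.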

[8] = Metabolic stability in CD-1 mouse liver microsomes assessed as half life at 1 uM incubated for 60 mins by LC-MS/MS analysis; type: ADME, Microsome; details: CD-1, mouse, liver microsomes
Summary of the method: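 Compound at 1 µM with 1.0 mg/mL human or mouse liver microsomes in 50 mM potassium phosphate pH 7.4, preincubated 5 min at 37 °C. Started with 1 mM NADPH (or blank buffer). Quenched with cold acetonitrile containing glipizide at 0, 5, 15, 30, 60 min. Parent loss tracked by LC-MS/MS in MRM mode; t½ = 0.693/k from slope of peak-area ratio versus time.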

[9] = target: T1, Dihydroorotate dehydrogenase (quinone), mitochondrial; test: Inhibition of DHODH in human ARN8 cells assessed as activation of p53-dependent transcription at 0.05 to 10 uM incubated for 16 hrs by CPRG assay; type: cell-based; summary of the method: as §4
[10] = target: T1, Dihydroorotate dehydrogenase (quinone), mitochondrial; test: Inhibition of DHOH in human ARN8 cells assessed as gammaH2AX level at 20 nM incubated for 24 hrs treated with pan-capse inhibitor, Z-VAD-FMK for 4.5 hrs prior to harvesting by Western blot analysis; type: cell-based; summary of the method: as §3
[11] = target: T1, Dihydroorotate dehydrogenase (quinone), mitochondrial; test: Inhibition of DHOH in human ARN8 cells assessed as increase in YOYO3 positive cells at 20 nM incubated for 48 hrs measured every 2 hrs by YOYO-3 staining based live cell imaging analysis; summary of the method: as §2
[12] = target: T1, Dihydroorotate dehydrogenase (quinone), mitochondrial; test: Inhibition of DHODH in human ARN8 cells assessed as DNA damage by measuring Chk1 phosphorylation at Ser345 at 20 nM incubated for 24 hrs by Western blot analysis; type: cell-based; summary of the method: as §1

O=C(N[C@@H]1CCCc2c1cnn2-c1ccccc1F)c1ncn2c1CCCC2
74 µM: solubility kinetic at 4 h [3]
active: inhibition [1] | inhibition [4] | inhibition [5] | inhibition [6] | inhibition [9] | inhibition [11]
inactive: inhibition [2] | inhibition [7] | inhibition [10] | inhibition [12]
36 min: half-life at 1 µM [8]
